In ChEMBL document CHEMBL3853270, “Influence of Birch Bark Triterpenes on Keratinocytes and Fibroblasts from Diabetic and Nondiabetic Donors” (2016):
Calls of active or inactive are those of the source. No cut-off for these calls is given here.

How the values were obtained:
Assay type in all cases: functional
Keratinocyte [1] = experiment: Effect on pro-inflammatory related gene expression in non-diabetic young human primary keratinocytes assessed as PTGS2 mRNA levels at 1.96 uM after 6 hrs by qPCR analysis
Keratinocyte [2] = experiment: Effect on chemokines related gene expression in non-diabetic young human primary keratinocytes assessed as IL8 mRNA levels at 1.96 uM after 6 hrs by qPCR analysis
Procedure, shortened: (§1)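 Primary human keratinocytes (nondiabetic young or adult, diabetic adult donors) were exposed to compound for 6 h, with 0.1% DMSO as solvent control. Total RNA came from 400 000 cells per sample and was assayed on a Fluidigm Biomark high-throughput qPCR chip. Results are fold change vs solvent control, from 2−4 independent experiments on two donors per group, with SD. Groups were compared by one-way ANOVA with Bonferroni post-test.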

Keratinocyte [3] = experiment: Effect on antioxidant related gene expression in non-diabetic young human primary keratinocytes assessed as SOD2 mRNA levels at 1.96 uM after 6 hrs by qPCR analysis
Keratinocyte [4] = experiment: Effect on AQP3 mRNA expression levels in non-diabetic adult human primary keratinocytes at 1.96 uM after 6 hrs by qPCR analysis
Procedure, shortened: (§2)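 Primary keratinocytes from nondiabetic young and adult and diabetic adult donors; 400 000 cells per sample, 6 h exposure at 1.96 or 9.81 μM. RNA extracted and read on a high-throughput qPCR chip. Results are fold change versus 0.1% DMSO solvent control from 5−7 independent experiments over two donors per group, SD, one-way ANOVA with Bonferroni post-test.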

Keratinocyte [5] = experiment: Effect on antioxidant related gene expression in diabetic adult human primary keratinocytes assessed as SOD2 mRNA levels at 1.96 uM after 6 hrs by qPCR analysis
Keratinocyte [6] = experiment: Effect on growth factor related gene expression in diabetic adult human primary keratinocytes assessed as VEGFA mRNA levels at 1.96 uM after 6 hrs by qPCR analysis; procedure, shortened: as §1
Keratinocyte [7] = experiment: Effect on pro-inflammatory related gene expression in non-diabetic young human primary keratinocytes assessed as PTGS2 mRNA levels at 9.81 uM after 6 hrs by qPCR analysis
Keratinocyte [8] = experiment: Effect on pro-inflammatory related gene expression in non-diabetic young human primary keratinocytes assessed as IL6 mRNA levels at 9.81 uM after 6 hrs by qPCR analysis
Keratinocyte [9] = experiment: Effect on growth factor related gene expression in non-diabetic young human primary keratinocytes assessed as PDGFB mRNA levels at 9.81 uM after 6 hrs by qPCR analysis; procedure, shortened: as §1
Keratinocyte [10] = experiment: Effect on MMP1 mRNA expression levels in non-diabetic young human primary keratinocytes at 9.81 uM after 6 hrs by qPCR analysis; procedure, shortened: as §2
Keratinocyte [11] = experiment: Effect on pro-inflammatory related gene expression in non-diabetic adult human primary keratinocytes assessed as IL1R1 mRNA levels at 9.81 uM after 6 hrs by qPCR analysis
Keratinocyte [12] = experiment: Effect on chemokines related gene expression in non-diabetic adult human primary keratinocytes assessed as CXCL10 mRNA levels at 9.81 uM after 6 hrs by qPCR analysis
Keratinocyte [13] = experiment: Effect on growth factor related gene expression in non-diabetic adult human primary keratinocytes assessed as VEGFA mRNA levels at 9.81 uM after 6 hrs by qPCR analysis; procedure, shortened: as §1
Keratinocyte [14] = experiment: Effect on AQP3 mRNA expression levels in non-diabetic adult human primary keratinocytes at 9.81 uM after 6 hrs by qPCR analysis; procedure, shortened: as §2
Keratinocyte [15] = experiment: Effect on pro-inflammatory related gene expression in diabetic adult human primary keratinocytes assessed as PTGS2 mRNA levels at 9.81 uM after 6 hrs by qPCR analysis
Keratinocyte [16] = experiment: Effect on growth factor related gene expression in diabetic adult human primary keratinocytes assessed as GDF15 mRNA levels at 9.81 uM after 6 hrs by qPCR analysis; procedure, shortened: as §1
Fibroblast [17] = experiment: Effect on growth factor related gene expression in non-diabetic adult human primary fibroblasts assessed as GDF15 mRNA levels at 1.96 uM after 6 hrs by qPCR analysis
Procedure, shortened: (§3)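 Primary human dermal fibroblasts (young or adult nondiabetic, adult diabetic donor) were treated for 6 h against a 0.1% DMSO solvent control. RNA from 320 000 cells per sample was measured by Fluidigm Biomark high-throughput qPCR. Values are fold change relative to solvent control, from four independent experiments, with SD. One-way ANOVA with Bonferroni post-test was applied.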

Fibroblast [18] = experiment: Effect on MMP1 mRNA expression levels in non-diabetic adult human primary fibroblasts at 1.96 uM after 6 hrs by qPCR analysis
Procedure, shortened: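 Primary dermal fibroblasts from one nondiabetic young, one nondiabetic adult and one diabetic adult donor; 320 000 cells per sample, 6 h at 1.96 or 9.81 μM. RNA measured on a high-throughput qPCR chip. Fold change versus 0.1% DMSO control, four independent experiments, SD, one-way ANOVA with Bonferroni post-test.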

Fibroblast [19] = experiment: Effect on growth factor related gene expression in diabetic adult human primary fibroblasts assessed as GDF15 mRNA levels at 1.96 uM after 6 hrs by qPCR analysis; procedure, shortened: as §3
Fibroblast [20] = experiment: Effect on growth factor related gene expression in diabetic adult human primary fibroblasts assessed as VEGFA mRNA levels at 1.96 uM after 6 hrs by qPCR analysis; procedure, shortened: as §3
Fibroblast [21] = experiment: Effect on pro-inflammatory related gene expression in non-diabetic young human primary fibroblasts assessed as IL6 mRNA levels at 9.81 uM after 6 hrs by qPCR analysis
Fibroblast [22] = experiment: Effect on pro-inflammatory related gene expression in non-diabetic adult human primary fibroblasts assessed as IL1R1 mRNA levels at 9.81 uM after 6 hrs by qPCR analysis
Fibroblast [23] = experiment: Effect on antioxidant related gene expression in diabetic adult human primary fibroblasts assessed as SOD2 mRNA levels at 9.81 uM after 6 hrs by qPCR analysis
Fibroblast [24] = experiment: Effect on antioxidant related gene expression in diabetic adult human primary fibroblasts assessed as NFE2L2 mRNA levels at 1.96 uM after 6 hrs by qPCR analysis
Fibroblast [25] = experiment: Effect on growth factors related gene expression in diabetic adult human primary fibroblasts assessed as FGF2 mRNA levels at 1.96 uM after 6 hrs by qPCR analysis; procedure, shortened: as §3
Fibroblast [26] = experiment: Effect on adhesion molecules related gene expression in non-diabetic adult human primary fibroblasts assessed as ICAM1 mRNA levels at 1.96 uM after 6 hrs by qPCR analysis
Procedure, shortened: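 Dermal fibroblasts from nondiabetic adult and diabetic adult donors, exposed for 6 h at 1.96 or 9.81 μM. ICAM-1 and VCAM-1 mRNA measured by standard qRT-PCR, n = 3. Fold change versus 0.1% DMSO control, SD, one-way ANOVA with Bonferroni post-test.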

[27] = Effect on wound healing activity in diabetic adult human primary fibroblasts assessed as upregulation of soluble VCAM1 protein levels at 1.96 uM after 24 hrs by bead-based suspension array analysis; conditions: Fibroblast
Fibroblast [28] = experiment: Effect on actin cytoskeleton in human non-diabetic primary fibroblasts assessed as formation of thin elongated cellular body at 10 nM after 2 hrs by rhodamine phalloidin-staining based fluorescence microscopic analysis
Procedure, shortened: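 Subconfluent cells on glass coverslips, collagen type I coated for fibroblasts; keratinocytes starved 2 days before stimulation. Exposure 2 h, then rhodamine-phalloidin staining (1:25 in PBS) and fluorescence microscopy. Controls were DMSO as solvent and PDGF (fibroblasts) or CNF1 (keratinocytes). Where used, p38-MAPK inhibitor LN 950 (100 nM) was added 30 min beforehand.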

Which results are given for C=C(C)[C@@H]1CC[C@]2(CO)CC[C@]3(C)[C@H](CC[C@@H]4[C@@]5(C)CC[C@H](O)C(C)(C)[C@@H]5CC[C@]43C)[C@@H]12 [BETULIN]?
fold change (FC) (Keratinocyte [1]): 1.4; fold change (FC) (Keratinocyte [2]): 9.7; fold change (FC) (Keratinocyte [3]): 1.3; fold change (FC) (Keratinocyte [4]): 0.8; fold change (FC) (Keratinocyte [5]): 1.1; fold change (FC) (Keratinocyte [6]): 1.6; fold change (FC) (Keratinocyte [7]): 1.5; fold change (FC) (Keratinocyte [8]): 6; fold change (FC) (Keratinocyte [9]): 1.1; fold change (FC) (Keratinocyte [10]): 1; fold change (FC) (Keratinocyte [11]): 0.9; fold change (FC) (Keratinocyte [12]): 4.3; fold change (FC) (Keratinocyte [13]): 1.7; fold change (FC) (Keratinocyte [14]): 0.8; fold change (FC) (Keratinocyte [15]): 2.2; fold change (FC) (Keratinocyte [16]): 2.5; fold change (FC) (Fibroblast [17]): 2.1; fold change (FC) (Fibroblast [18]): 2.1; fold change (FC) (Fibroblast [19]): 2.4; fold change (FC) (Fibroblast [20]): 2.4; fold change (FC) (Fibroblast [21]): 55; fold change (FC) (Fibroblast [22]): 4.9; fold change (FC) (Fibroblast [23]): 1.1; fold change (FC) (Fibroblast [24]): 1.8; fold change (FC) (Fibroblast [25]): 2; fold change (FC) (Fibroblast [26]): 144; Activity [27]: Active; Activity (Fibroblast [28]): Active
